Test results taken from ChEMBL document CHEMBL4680134, “Structural optimization of natural product nordihydroguaretic acid to discover novel analogues as AcrB inhibitors” (Eur J Med Chem, 2020).
Active and inactive are the calls of the source. The calls are words filed in the database; no cut-off is given here.

Assays:
[1] = molecular target: T1, Multidrug efflux pump subunit AcrB (Escherichia coli (strain K12)) (UniProt P31224); assay: Inhibition of AcrB in Escherichia coli BW25113 assessed as potentiation of chloramphenicol induced antibacterial activity by measuring chloramphenicol MIC at 32 ug/ml measured after 18 hrs by checkerboard titration method (reference value: 8 ug/ml); settings: dose 32.0 µg/ml
T1 sequence (whole entry): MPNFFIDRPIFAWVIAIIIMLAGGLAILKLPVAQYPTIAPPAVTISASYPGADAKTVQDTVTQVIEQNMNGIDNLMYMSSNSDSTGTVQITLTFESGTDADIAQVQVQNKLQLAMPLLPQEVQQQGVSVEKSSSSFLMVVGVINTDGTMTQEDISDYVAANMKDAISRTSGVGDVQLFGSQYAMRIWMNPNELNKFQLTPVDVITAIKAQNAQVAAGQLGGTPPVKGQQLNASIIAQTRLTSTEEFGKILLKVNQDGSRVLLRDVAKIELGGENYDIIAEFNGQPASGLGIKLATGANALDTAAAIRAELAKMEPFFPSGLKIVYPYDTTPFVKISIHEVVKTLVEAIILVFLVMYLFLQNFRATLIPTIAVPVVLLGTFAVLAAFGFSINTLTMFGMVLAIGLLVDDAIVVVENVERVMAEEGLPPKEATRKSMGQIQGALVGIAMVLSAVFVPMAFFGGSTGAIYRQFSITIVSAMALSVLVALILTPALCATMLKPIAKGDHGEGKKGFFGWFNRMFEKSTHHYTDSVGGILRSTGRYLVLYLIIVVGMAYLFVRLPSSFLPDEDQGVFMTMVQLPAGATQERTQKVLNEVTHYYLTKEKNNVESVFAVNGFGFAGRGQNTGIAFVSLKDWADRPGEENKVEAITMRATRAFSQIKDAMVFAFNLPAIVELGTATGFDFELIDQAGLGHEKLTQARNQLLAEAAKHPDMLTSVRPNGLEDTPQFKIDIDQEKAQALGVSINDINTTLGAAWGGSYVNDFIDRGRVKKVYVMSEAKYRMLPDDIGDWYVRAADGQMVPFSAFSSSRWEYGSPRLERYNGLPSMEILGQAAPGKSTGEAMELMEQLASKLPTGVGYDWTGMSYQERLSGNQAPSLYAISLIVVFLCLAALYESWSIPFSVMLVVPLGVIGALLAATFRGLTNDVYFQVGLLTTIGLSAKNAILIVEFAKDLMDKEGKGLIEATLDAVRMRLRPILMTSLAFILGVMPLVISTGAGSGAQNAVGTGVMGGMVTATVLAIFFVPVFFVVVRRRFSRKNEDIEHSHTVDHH

[2] = molecular target: T1, Multidrug efflux pump subunit AcrB (Escherichia coli (strain K12)); assay: Inhibition of AcrB in Escherichia coli BW25113 assessed as potentiation of chloramphenicol induced antibacterial activity by measuring chloramphenicol MIC at 256 ug/ml measured after 18 hrs by checkerboard titration method (reference value: 8 ug/ml); settings: dose 256.0 µg/ml
[3] = molecular target: T1, Multidrug efflux pump subunit AcrB (Escherichia coli (strain K12)); assay: Inhibition of AcrB in Escherichia coli BW25113 assessed as potentiation of tetraphenylphosphonium induced antibacterial activity by measuring tetraphenylphosphonium MIC at 16 ug/ml measured after 18 hrs by checkerboard titration method (reference value: 1024 ug/ml); settings: dose 16.0 µg/ml
[4] = molecular target: T1, Multidrug efflux pump subunit AcrB (Escherichia coli (strain K12)); assay: Inhibition of AcrB in Escherichia coli BW25113 assessed as potentiation of levofloxacin induced antibacterial activity by measuring levofloxacin MIC at 16 ug/ml measured after 18 hrs by checkerboard titration method (reference value: 0.06 ug/ml); settings: dose 16.0 µg/ml
[5] = molecular target: T1, Multidrug efflux pump subunit AcrB (Escherichia coli (strain K12)); assay: Inhibition of AcrB in Escherichia coli BW25113 assessed as potentiation of levofloxacin induced antibacterial activity by measuring levofloxacin MIC at 32 ug/ml measured after 18 hrs by checkerboard titration method (reference value: 0.06 ug/ml); settings: dose 32.0 µg/ml
[6] = molecular target: T1, Multidrug efflux pump subunit AcrB (Escherichia coli (strain K12)); assay: Inhibition of AcrB in Escherichia coli BW25113 assessed as potentiation of levofloxacin induced antibacterial activity by measuring levofloxacin MIC at 64 ug/ml measured after 18 hrs by checkerboard titration method (reference value: 0.06 ug/ml); settings: dose 64.0 µg/ml
[7] = molecular target: T1, Multidrug efflux pump subunit AcrB (Escherichia coli (strain K12)); assay: Inhibition of AcrB in Escherichia coli BW25113 assessed as potentiation of levofloxacin induced antibacterial activity by measuring levofloxacin MIC at 256 ug/ml measured after 18 hrs by checkerboard titration method (reference value: 0.06 ug/ml); settings: dose 256.0 µg/ml
[8] = molecular target: T1, Multidrug efflux pump subunit AcrB (Escherichia coli (strain K12)); assay: Inhibition of AcrB in Escherichia coli BW25113 assessed as potentiation of rifampicin induced antibacterial activity by measuring rifampicin MIC at 32 ug/ml measured after 18 hrs by checkerboard titration method (reference value: 16 ug/ml); settings: dose 32.0 µg/ml
[9] = molecular target: T1, Multidrug efflux pump subunit AcrB (Escherichia coli (strain K12)); assay: Inhibition of AcrB in Escherichia coli BW25113 assessed as potentiation of rifampicin induced antibacterial activity by measuring rifampicin MIC at 256 ug/ml measured after 18 hrs by checkerboard titration method (reference value: 16 ug/ml); settings: dose 256.0 µg/ml
[10] = molecular target: T1, Multidrug efflux pump subunit AcrB (Escherichia coli (strain K12)); assay: Inhibition of AcrB in Escherichia coli BW25113 assessed as reduction in glucose-induced nile red efflux at 500 uM preincubated for 15 mins followed by nile red addition and incubated for 3 hrs in shaker in presence of CCCP by fluorimetric analysis; settings: time 195.0 min
Outline: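 Wild-type E. coli cells with active AcrB were preloaded with Nile Red, with or without compound, before fluorescence recording began. At 100 sec, 0.2% glucose was added to re-energize the cells and trigger efflux, which was followed by fluorometry. An acrB-deleted isogenic strain served as the maximum-accumulation (no-efflux) reference. Triplicate experiments used different cell batches.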

[11] = molecular target: T1, Multidrug efflux pump subunit AcrB (Escherichia coli (strain K12)); assay: Inhibition of AcrB in Escherichia coli BW25113 assessed as reduction in glucose-induced nile red efflux at 50 to 100 uM preincubated for 15 mins followed by nile red addition and incubated for 3 hrs in shaker in presence of CCCP by fluorimetric analysis; settings: dose 50-100 µM, time 195.0 min
Outline: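 Whole-cell efflux: wild-type and ΔAcrB cells preloaded with Nile Red, with or without compound, before fluorescence readings. Efflux triggered at 100 s with 0.2% glucose and followed by fluorometry. The ΔAcrB strain marks maximal accumulation. Triplicate experiments with different cell batches.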

Cell membrane = assay: Induction of outer membrane permeabilization in wild type Escherichia coli BW25113 assessed as increase in nitrocefin hydrolysis at 128 ug/ml by spectrophotometry analysis; settings: dose 128 µg/ml
Outline: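 Outer-membrane permeability: intact E. coli treated with 10 µM CCCP to block nitrocefin efflux, then exposed to compound. Nitrocefin hydrolysis by periplasmic β-lactamase followed as increasing absorbance at 490 nm over time. Polymyxin B as permeabilizer control, untreated cells as baseline. Duplicate experiments on different days.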

[12] = molecular target: T1, Multidrug efflux pump subunit AcrB (Escherichia coli (strain K12)); assay: Inhibition of AcrB in Escherichia coli BW25113 assessed as potentiation of chloramphenicol induced antibacterial activity by measuring chloramphenicol MIC at 8 ug/ml measured after 18 hrs by checkerboard titration method (reference value: 8 ug/ml); settings: dose 8.0 µg/ml
[13] = molecular target: T1, Multidrug efflux pump subunit AcrB (Escherichia coli (strain K12)); assay: Inhibition of AcrB in Escherichia coli BW25113 assessed as potentiation of erythromycin induced antibacterial activity by measuring erythromycin MIC at 8 ug/ml measured after 18 hrs by checkerboard titration method (reference value: 64 ug/ml); settings: dose 8.0 µg/ml

| Structure (SMILES) | MIC [1] [µg/mL] | MIC [2] [µg/mL] | MIC [3] [µg/mL] | MIC [4] [µg/mL] | MIC [5] [µg/mL] | MIC [6] [µg/mL] | MIC [7] [µg/mL] | MIC [8] [µg/mL] | MIC [9] [µg/mL] | inhibition [10] | inhibition [11] | Activity (Cell membrane) | MIC [12] [µg/mL] | MIC [13] [µg/mL] |
| --- | --- | --- | --- | --- | --- | --- | --- | --- | --- | --- | --- | --- | --- | --- |
| Oc1ccc(CCCCc2ccc(O)c(O)c2)cc1O | 8 | 4 | 1020 | 0.06 | 0.06 | 0.06 | 0.06 | 16 | 16 | – | – | – | – | – |
| Oc1ccc(CCCCc2cc(O)c(O)c(O)c2)cc1O | 8 | 1 | 512 | 0.06 | 0.06 | 0.06 | 0.06 | 16 | 16 | Active | – | – | – | – |
| C[C@H](Cc1ccc(O)c(O)c1)[C@@H](C)Cc1ccc(O)c(O)c1 [MASOPROCOL] | 8 | 2 | – | – | 0.06 | 0.03 | 0.03 | 16 | 16 | – | Active | – | – | – |
| Oc1ccc(CCCCc2ccc(Br)cc2)cc1O | 8 | 8 | 1020 | 0.06 | 0.06 | 0.06 | 0.06 | 16 | 16 | – | Active | Toxic | – | – |
| Oc1ccc(CCCCCCCc2ccc(O)c(O)c2)cc1O | 8 | 8 | 1020 | 0.06 | 0.06 | 0.06 | 0.06 | 16 | 16 | – | – | Non-Toxic | – | – |
| O=C(NCCc1ccc(O)c(O)c1)c1ccccc1O | 8 | – | 1020 | 0.06 | 0.03 | 0.03 | – | 16 | – | – | – | – | 8 | 64 |
| O=C(NCCc1ccc(O)c(O)c1)c1ccc(Br)cc1 | 8 | – | 1020 | 0.06 | 0.06 | 0.06 | – | 16 | – | – | – | – | 8 | 64 |
| Oc1ccc(CCCCc2cc3cccc4ccc5cccc2c5c43)cc1O | 8 | 4 | 512 | 0.06 | 0.06 | 0.06 | 0.06 | 16 | 16 | – | Active | Non-Toxic | – | – |
| Oc1ccc(CCCCCCc2ccc(O)c(O)c2)cc1O | 8 | 8 | – | 0.06 | 0.06 | 0.06 | 0.06 | 16 | 16 | – | Active | Non-Toxic | – | – |
| Oc1ccc(CCCCc2ccc(Cl)cc2)cc1O | 16 | 16 | 1020 | 0.06 | 0.06 | 0.06 | 0.06 | 16 | 16 | – | Active | Toxic | – | – |
| Oc1ccc(CCCc2ccc(O)c(O)c2)cc1O | 8 | 8 | 1020 | 0.06 | 0.06 | 0.06 | 0.06 | 16 | 16 | Active | – | – | – | – |
| Cc1ccc(C(=O)NCCc2ccc(O)c(O)c2)cc1 | 8 | – | 1020 | 0.06 | 0.06 | – | – | 16 | – | – | Active | Non-Toxic | 8 | 64 |
| Oc1ccc(CCCCc2ccccc2O)cc1O | 4 | 4 | 512 | 0.06 | 0.06 | 0.06 | 0.06 | 16 | 16 | Active | – | Non-Toxic | – | – |
| Oc1ccc(CCCCCc2ccc(O)c(O)c2)cc1O | 8 | 8 | 1020 | 0.06 | 0.06 | 0.06 | 0.06 | 16 | 16 | – | – | Non-Toxic | – | – |
| Nc1ccccc1C(=O)NCCc1ccc(O)c(O)c1 | 8 | – | 1020 | 0.06 | 0.06 | 0.06 | – | 16 | – | Active | – | Non-Toxic | 8 | 64 |
| Nc1ccc(C(=O)NCCc2ccc(O)c(O)c2)cc1 | 4 | – | 1020 | 0.06 | 0.06 | 0.06 | – | 16 | – | Active | – | Non-Toxic | 8 | 64 |
| O=C(NCCc1ccc(O)c(O)c1)c1ccc(O)c(O)c1 | 4 | – | 1020 | 0.06 | 0.06 | 0.06 | – | 16 | – | – | – | – | 8 | 64 |
| O=C(NCCc1ccc(O)c(O)c1)c1ccc(C(F)(F)F)cc1 | 8 | – | 1020 | 0.06 | 0.06 | 0.06 | – | 16 | – | – | – | – | 8 | 64 |
| Nc1cc(N)cc(C(=O)NCCc2ccc(O)c(O)c2)c1 | 8 | – | 512 | 0.06 | 0.06 | 0.06 | – | 16 | – | – | – | Non-Toxic | 8 | 64 |
